Compound activity: PubChem, several laboratories
Compounds with a hit are over-represented: about 6.8% of the library has one in this group of screens.
AI-2 QS modul: modulates the Vibrio harveyi AI-2 quorum sensing system | Vibrio harveyi JMH597 AI-2 luminescence/OD600 ratio, 9 h; stronger effect = lower value; strain lacks LuxN and CqsS sensors; 0 = neutral-control median | activity change, % at 7.5 µM | 0.4% of 300,000 active | AID 2094; in the data active = activity change below about -75%, passing the limit was not always enough; inconclusive = no clear call, values can overlap the other calls;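 also: luminescence divided by OD600 gain over 9 h not by final OD600 alone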
PHOSPHO1 block: inhibitors of human PHOSPHO1 phosphatase; Q8TCT1; recombinant PHOSPHO1, absorbance phosphatase assay; inhibition, % at 13.3 µM; 1.1% of 290,000 active; in the data active = inhibition above about 60%
Target sequence (Q8TCT1 whole entry, looked up): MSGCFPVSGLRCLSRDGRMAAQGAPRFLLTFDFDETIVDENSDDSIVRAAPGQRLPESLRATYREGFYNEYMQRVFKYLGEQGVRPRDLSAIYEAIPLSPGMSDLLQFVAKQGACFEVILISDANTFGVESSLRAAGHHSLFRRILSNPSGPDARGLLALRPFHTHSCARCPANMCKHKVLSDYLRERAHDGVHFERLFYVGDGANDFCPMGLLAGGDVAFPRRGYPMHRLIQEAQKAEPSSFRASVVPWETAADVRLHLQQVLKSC
HCV core dimer: blocks dimerization of HCV core protein; TR-FRET GST/Flag-core106 dimerization, 1536-well; inhibition, % at 5 µM; 0.33% of 300,000 active; AID 1899;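 active = inhibition above the mean of all tested compounds plus 3 SD, set per screening campaign, cut at about 45% in these data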
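Assay system: tagged HCV core106 pair (GST and Flag); medium: KF-containing HEPES buffer, pH 7.45, DTT, CHAPS, BSA; also added: Eu donor and XL665 acceptor anti-tag antibodies; dosing: 5 µM single dose; timing: compound-protein-antibody incubation 4 h at 22.5 °C; signal: TR-FRET 671 and 617 nm emission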
HSF1 activator: increases HSF-1 driven luciferase reporter signal; NIH3T3-HGL HSF-1 luciferase reporter, MG132, 8 h; 100% = twice DMSO control signal; 1.7% of 300,000 active; AID 504408; activation, % at 9 µM;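 active = mean replicate activation of at least 50% with a set share of replicates each reaching 50%; inconclusive = only one of those two conditions met; inactive = mean below 50% and too few replicates reaching it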;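 also: 0% = median of the neutral control wells and 100% = twice that signal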
HSF1 inh: HSF1 inhibition | 0.77% of 300,000 active | activity change, negative = inhibition, % at 7.5 µM (by protocol) | NIH3T3-HGL HSE-luciferase, MG132-induced, luminescence 8 h; stronger effect = lower value;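 active = more than half of replicate wells show activity change below -50%, luminescence cut by over half; inconclusive = some wells, but at most half, below -50%; inactive = no replicate well below -50%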;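 also: luciferase reports HSF-1 transcriptional activity via heat shock element; 0% = median of DMSO wells and -100% = zero luminescence signal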
ALR inh: human ALR oxidase inhibition via reduced H2O2; AID 485317; purified ALR, DTT oxidation, H2O2 HRP-luminol luminescence; inhibition, % (test concentration not listed); 3.8% of 290,000 active;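 active = mean replicate inhibition above about 79%, with every replicate also reaching it, limit read from the data; inconclusive = only one of the two criteria met; inactive = mean below limit and not every replicate reaching it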
Target sequence (P55789 whole entry, looked up): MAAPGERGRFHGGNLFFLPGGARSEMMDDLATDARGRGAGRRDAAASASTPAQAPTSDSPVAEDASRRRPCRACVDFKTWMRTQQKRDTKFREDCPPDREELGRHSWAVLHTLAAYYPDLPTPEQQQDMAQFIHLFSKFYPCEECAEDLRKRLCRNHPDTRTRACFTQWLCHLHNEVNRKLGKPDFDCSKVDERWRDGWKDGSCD
An asterisk follows results filed as active; ? = inconclusive; nt = not tested or not shown.

SMILES	AI-2 QS modul	PHOSPHO1 block	HCV core dimer	HSF1 activator	HSF1 inh	ALR inh
COc1ccc(-c2cc(C(F)(F)F)nc(S(C)(=O)=O)n2)cc1	6	-6	11	321*	262	nt
CCC1(c2ccc(F)cc2)NC(=O)N(CC(=O)Nc2ccc3c(c2)OCCO3)C1=O (stereo unspecified)	nt	nt	nt	nt	nt	1
Nc1ccc(OC(=O)Nc2ccc(O)cc2)cc1	13	27	3	-9	-12	99*
CC(C)(C)c1cc(C(=O)NCc2cc(F)cc3c2OCOC3)n(Cc2ccccc2)n1	21	-10	5	56*	42	-5
Cc1cc(C)n(C2CC(=O)N(c3ccccc3)C2=O)n1 (stereo unspecified)	24	-2	-4	5	9	-13
CN(C)c1ccc(/C=N/NC(=O)CCCCCNC(=O)c2ccccc2)cc1	1	23	-11	0	1	nt
CCn1c(/C=C/c2ccc(O)cc2)nc2ccccc2c1=O	2	24	1	23	1	98*
COc1cc(OC)c(C2CC(=O)N3CN(C)CSC3=C2C#N)cc1OC (stereo unspecified)	43	48	4	14	-1	-18
Cc1ccc(-c2nnc(SCc3ccccc3F)o2)cc1	-48	6	0	58*	26	-3
CCOC(=O)c1ccc(NC(=S)N2CCCC(C)C2)cc1 (stereo unspecified)	3	-18	1	62*	26	-8
S=c1nccc(-c2ccc3c(c2)CCO3)[nH]1	11	-88	3	-21	1	98*
O=C(NCC(=O)N(Cc1ccccc1)C(C(=O)NC1CCCC1)c1cccnc1)c1ccco1 (stereo unspecified)	21	199*	7	-3	0	-1
CCCCSc1nnc(-c2cc(Br)ccc2N)c(=O)[nH]1	17	7	0	-2	4	16
CCOc1ccccc1/C=C/C(=O)NCC(=O)N1CCC(N(C)C2CCCCC2C)CC1 (stereo unspecified)	17	24	-8	-13	2	-1
CCOc1ccc(C2CC(c3ccc(CC)cc3)n3nc(N)nc3N2)cc1 (stereo unspecified)	20	62*	6	5	-5	-13
COc1cc(/C=C2/C(=N)N3C(c4ccccc4)=CSC3=NC2=O)ccc1OCC(=O)O	14	47	10	-8	-5	99*
N#Cc1c(Nc2ccccc2)c(C=O)c[nH]c1=O	16	37	-5	-3	-3	-3
CN(Cc1cnccn1)Cc1cn(Cc2ccccc2)nc1-c1ccc2c(c1)OCO2	28	-2	2	22	11	nt
Cc1ccc(C(C2=C(O)CC(C)(C)CC2=O)C2C(=O)CC(C)(C)CC2=O)o1 (stereo unspecified)	12	18	6	5	3	97*
Cc1c(CC(=O)O)c(=O)oc2cc(OCc3nn[nH]n3)ccc12	22	4	0	-1	1	2
Cc1ccccc1CN(C)CC(=O)Nc1cccc(S(=O)(=O)N(C)c2ccccc2)c1	9	62*	11	3	-2	-14
COc1ccc(OC)c(C2CC(=O)N3CN(c4cccc(Cl)c4C)CSC3=C2C#N)c1 (stereo unspecified)	10	93*	-3	11	18	-55
CC(C)NS(=O)(=O)c1ccc(CCC(=O)NCc2ccncc2)cc1	29	53	-5	-15	-6	-4
COc1ccccc1NC(=O)c1nc(S(=O)(=O)Cc2ccccc2)ncc1Cl	7	33	8	-88	-87*	4
COc1cccc(COC(=O)C2CCN(S(=O)(=O)c3ccc(C)cc3C)CC2)c1OC	30	nt	-2	11	-1	-1
SMILES	AI-2 QS modul	PHOSPHO1 block	HCV core dimer	HSF1 activator	HSF1 inh	ALR inh
OCc1ccc(-c2nn(Cc3ccccc3)c3ccccc23)o1	-12	nt	0	11	7	92*
Cn1ccnc1SCC(=O)c1ccc([N+](=O)[O-])cc1	7	-99	11	-5	6	0
O=C(CN1C(=O)NC2(CCCCC2)C1=O)Nc1ccc(N2CCCCC2)cc1	nt	nt	nt	nt	nt	93*
CCOc1ccc(-n2ccc(=O)c(C(=O)O)n2)cc1	16	11	-2	15	3	1
Cc1ccc(N(CCCCN2C(=O)c3ccccc3C2=O)C(=O)c2cccc([N+](=O)[O-])c2)cc1	16	15	6	70*	35	-6
O=C(NCCNC(=O)c1ccccc1Br)c1ccccc1Br	41	24	0	-9	-10	nt
COc1ccc(CNc2ccc(Cl)cc2)cc1Cn1ccnc1	3	22	7	10	-1	nt
CCOC(=O)C1(CCC(C)C)CC(CSc2nc3ccccc3[nH]2)OC1=O (stereo unspecified)	6	71*	2	8	13	-5
Cc1cc(Cn2nnc3ccccc32)c(O)c(C(C)(C)C)c1	26	nt	4	-3	5	19
CC(=O)N1CCN(S(=O)(=O)c2cccc(C(=O)NCCc3ccc(Cl)cc3)c2)CC1	7	nt	1	31	24	1
NS(=O)(=O)c1cccc(NC(=O)CSc2nnc(C3CC3)n2-c2ccccc2)c1	nt	nt	nt	nt	nt	-6
COc1ccc(OCc2nnc(SCC(=O)O)n2N)cc1	10	60*	-1	-21	-4	31
COc1cc(/C=N/NC(=O)C(=O)NCc2ccco2)cc(Br)c1O	17	85*	-10	-3	-10	25
Cc1cccc(NC(=S)N(Cc2ccc(Br)cc2)Cc2ccc(C(=O)O)cc2)c1	49	-16	8	2	0	63
CCN(CC)c1ccc(NC(=O)c2cccc(F)c2)c(C)c1	13	30	-5	5	-12	99*
CCc1cc(=O)[nH]c(SCc2cccc3ccccc23)n1	27	34	2	11	3	98*
O=C(O)c1ccn2c(C(=O)c3ccccc3)c(-c3ccccc3)cc2c1	31	23	9	8	0	10
CC(C)c1ccc2oc(-c3cc(N)ccc3O)nc2c1	19	11	-4	-44	-41	93*
Brc1ccc(COc2cccc3cccnc23)cc1	19	nt	0	65*	40	6
CCCS(=O)c1nc(C)cc(C)c1S(C)(=O)=O (stereo unspecified)	11	-27	-2	-6	-7	-5
O=[N+]([O-])c1ccc(OCCCOc2cccc3cccnc23)cc1	4	14	7	33	13	-9
C=CCSC1=Nc2sccc2C2=NC(=O)CN12	4	46	31	-81	-75*	nt
